Activity calls are given as the source filed them. No cut-off for these calls is given here.

Assay [1] concerns A549. As to the kind of experiment: Prevention of autophagosome degradation in human A549 cells assessed as upregulation of p62 expression at 5 uM after 6 hrs by Western blot analysis. The format is functional, cell-based. The gist of the method:
(§1)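 A549 cells kept in serum-free medium for 1 h, then exposed to 6 μM compound or 5 μM everolimus, with or without bafilomycin A1 (400 nM), for 6 h. LC3 and p62 levels in lysates assessed by Western blot to follow autophagic flux.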
On the technique in general: In western blotting, separated proteins are transferred to a membrane and probed.

The subject of assay [2] is A549. The assay is described as follows: Induction of autophagy in human A549 cells assessed as increase in conversion of LC3-1 to LC3-2 at 5 uM after 6 hrs by Western blot analysis. Format: functional, cell-based. Summed up: as §1
In assay [3] the test system is A549. As to the kind of experiment: Induction of autophagic punctation in human A549 cells assessed as increase of puncta with LC3 at 5 uM after 6 hrs by immunofluorescence staining-based microscopic analysis relative to control. The format is functional, cell-based. The gist of the method:
(§2)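 A549 cells on chamber slides placed in serum-free medium for 1 h, then exposed for 6 h to 6 μM compound, 5 μM everolimus or 400 nM bafilomycin A1. Fixed in ice-cold methanol for 15 min at −20 °C and blocked. Stained for LC3B, LAMP2 and p62 with Alexa Fluor 488/546/647 secondaries, mounted with DAPI, and puncta assessed by fluorescence microscopy.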

Assay [4] has as its system A549. As to the kind of experiment: Induction of autophagic punctation in human A549 cells assessed as increase of puncta with p62 at 5 uM after 6 hrs by immunofluorescence staining-based microscopic analysis relative to control. The format is functional, cell-based. The gist of the method:
as §2

In assay [5] the target is Serine/threonine-protein kinase mTOR (Homo sapiens) (UniProt P42345). As to the kind of experiment: Inhibition of mTOR phosphorylation at ser2448 in human A549 cells at 5 uM after 3 to 24 hrs by Western blot analysis. Format: cell-based. The gist of the method: (§3)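 A549 total lysates harvested 3, 6, 12 or 24 h after exposure to 6 μM compound or 5 μM everolimus. Western blot on PVDF with antibodies to phospho-mTOR Ser2448, phospho-AKT Thr308 and Ser473, phospho-p70S6K Thr389, phospho-PDK1 Ser241 and PRAS40 Thr246, alongside total proteins and β-actin.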

For assay [6] the target is unchanged. As to the kind of experiment: Inhibition of mTOR in human A549 cells assessed as downregulation of p70S6K phosphorylation at thr389 at 5 uM after 3 to 24 hrs by Western blot analysis. Format: cell-based. The gist of the method:
as §3

The subject of assay [7] is A549. As to the kind of experiment: Inhibition of AKT in human A549 cells assessed as downregulation of PRAS40 phosphorylation at thr246 at 5 uM after 3 to 12 hrs by Western blot analysis. The format is cell-based. The gist of the method:
as §3

Assay [8] deals with A549. The assay is described as follows: Cytostatic activity against human A549 cells after 48 hrs by MTT assay. Format: functional, cell-based. The gist of the method:
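A549 cells in medium with 10% FBS and 1% penicillin–streptomycin, exposed to compound for 48 h. MTT (5 mg/mL stock) added at the end of exposure, then 3 h further incubation. Formazan dissolved in DMSO and read at 550 nm (reference 700 nm) as a measure of succinate dehydrogenase activity. IC50 taken from the concentration–response curve. Microscopy used for confirmation.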

Assay [9] concerns A549. As to the kind of experiment: Cytotoxicity against human A549 cells assessed as induction of cell death by microscopic analysis. The format is functional, cell-based.
The subject of assay [10] is A549. The assay is described as follows: Induction of apoptosis in human A549 cells assessed as early apoptotic cells at 100 nM after 24 hrs by FITC-annexin V/propidium iodide staining-based flow cytometric analysis relative to control. The format is functional. Summed up: (§4)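 A549 cells (5 × 10^5 cells/dish) exposed to compound (24 μM, or 100 nM for vinblastine) for 24 h. Cells washed twice with PBS and stained with FITC–annexin V plus propidium iodide in FACS buffer with 0.3% BSA. Quadrant distribution read by flow cytometry against untreated cells.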
A general note: Flow cytometry measures light scatter and fluorescence of single cells or particles in a stream.

Assay [11] relates to A549. The assay is described as follows: Induction of apoptosis in human A549 cells assessed as late apoptotic cells at 100 nM after 24 hrs by FITC-annexin V/propidium iodide staining-based flow cytometric analysis relative to control. Format: functional. The gist of the method:
as §4

Assay [12] has as its system A549. As to the kind of experiment: Downregulation of Bcl-XL protein expression in human A549 cells at 100 nM after 24 hrs by Western blot analysis. The format is functional, cell-based. Summed up:
(§5)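 Total lysates of A549 cells harvested at 0, 6, 12 and 24 h after exposure to 24 μM test agent or 100 nM vinblastine. Proteins resolved, transferred to PVDF and probed for Bcl-xL, Mcl-1, Bcl-2, Bax-1, Bid, PUMA, Bim, Bik and p53, with antibodies diluted in BlockAce and β-actin as loading reference.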

Assay [13] relates to A549. As to the kind of experiment: Downregulation of Mcl-1 protein expression in human A549 cells at 100 nM after 24 hrs by Western blot analysis. Format: functional, cell-based. The gist of the method:
as §5

In assay [14] the test system is A549. The assay is described as follows: Downregulation of BimEL protein expression in human A549 cells at 100 nM after 24 hrs by Western blot analysis. Format: functional, cell-based. Summed up:
as §5

The subject of assay [15] is A549. The assay is described as follows: Upregulation of p53 protein expression in human A549 cells at 100 nM after 24 hrs by Western blot analysis. The format is functional, cell-based. Summed up: as §5

Consider `CO[C@H]1C[C@@H]2CC[C@@H](C)[C@@](O)(O2)C(=O)C(=O)N2CCCC[C@H]2C(=O)O[C@H]([C@H](C)C[C@@H]2CC[C@@H](OCCO)[C@H](OC)C2)CC(=O)[C@H](C)/C=C(\C)[C@@H](O)[C@@H](OC)C(=O)[C@H](C)C[C@H](C)/C=C/C=C/C=C/1C`, for which the result in assay [1], in assay [3] and in assay [4] was inactive. Besides, the result in assay [2] was Active. The inhibition result in assay [5] and in [6] was “Active” throughout. In addition, the inhibition result in assay [7] is “inactive”.
Turning to `CC[C@]1(O)C[C@@H]2CN(CCc3c([nH]c4ccccc34)[C@@](C(=O)OC)(c3cc4c(cc3OC)N(C)[C@H]3[C@@](O)(C(=O)OC)[C@H](OC(C)=O)[C@]5(CC)C=CCN6CC[C@]43[C@@H]65)C2)C1` [VINBLASTINE], the results for the Activity entry in assay [8], in assay [10] and in assay [11] were “Dose-dependent effect”, 30% and 30%, respectively. Besides, the result in assay [9], in [12], in [13], in [14] and in assay [15] was Active.

These data come from ChEMBL document CHEMBL3596140, “Bisleuconothine A Induces Autophagosome Formation by Interfering with AKT-mTOR Signaling Pathway” (J Nat Prod, 2015).
